Screens (PubChem BioAssay)
An excerpt weighted towards active compounds, which were near 2.8% of everything screened.
Rtt109 HAT inh = C. albicans Rtt109 histone acetyltransferase inhibition; inhibition, % at 34.9 µM; Q5AAJ8; purified Rtt109/Vps75, ThioGlo CoA-SH fluorescence, 4 h; 0.16% of 330,000 active;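 active means inhibition of at least 50% in every replicate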
GRIN3A LBD mod = modulators (binders) of human NR3A ligand-binding domain; NR3A LBD differential scanning fluorimetry, Tm shift; 0% = protein alone, 100% = glycine-bound protein; Tm shift relative to glycine control, % at 25 µM; 2.5% of 340,000 active;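 active means melting temperature shift of at least 10% of the positive control shift, at one fixed dose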
T cell HTS = T cell immune modulation candidate. AID 2052. 2C CD8+ T cell-vesicle binding, flow cytometry; stronger effect = lower value. 0.068% of 330,000 active. response (vesicle binding), % at 7 µM;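 active means response, share of CD8 T cells binding vesicles, and their 90th percentile fluorescence all below set limits, cut at about 80% in these data, passing the limit was not always enough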;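 further: values below 100% mean blocked vesicle binding to the CD8+ T cells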
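Read-out – percent CD8+ FL2 mean versus row control · System – murine 2C transgenic CD8+ T lymphocytes · Times – 1.5 h cell–vesicle binding at 37 °C, then 20 min icy labelling · Control set – naked vesicles low, QL9 vesicles with vehicle high · Detection – cytometric PE anti-B7-1 and Alexa647 anti-CD8 signals after 1% paraformaldehyde fixation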
GASC-1 inh = human JMJD2C demethylase inhibition; inhibition, % at 2.35 µM; 0.069% of 330,000 active; GST-JMJD2C(1-420) H3K9me3 demethylation, DELFIA europium;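 active means more than half of a compound's replicate wells show inhibition beyond 50%, single wells judged on their own value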;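 further: signal counts dimethyl H3K9 product captured on neutravidin plate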
Target sequence (Q9H3R0 1-420 limits assumed): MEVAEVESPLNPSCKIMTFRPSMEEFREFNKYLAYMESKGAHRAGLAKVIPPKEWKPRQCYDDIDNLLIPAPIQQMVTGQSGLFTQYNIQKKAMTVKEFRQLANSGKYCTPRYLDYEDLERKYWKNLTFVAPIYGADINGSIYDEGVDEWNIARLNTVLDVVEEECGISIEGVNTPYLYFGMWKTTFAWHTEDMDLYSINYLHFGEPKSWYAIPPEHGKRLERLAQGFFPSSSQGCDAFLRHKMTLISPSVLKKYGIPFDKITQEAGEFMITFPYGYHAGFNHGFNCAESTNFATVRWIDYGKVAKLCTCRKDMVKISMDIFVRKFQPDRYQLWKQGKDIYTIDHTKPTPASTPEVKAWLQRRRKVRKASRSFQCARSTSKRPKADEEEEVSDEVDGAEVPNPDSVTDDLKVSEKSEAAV
Each line names hits and unclear results; the compound was inactive in the other large screens; ! = not active in a repeat.

O=C(Nc1cccc(O)c1)c1cc(-c2cccs2)on1	GRIN3A LBD mod 15
Cc1ccc(-c2ccc(/C=N/NC(=S)Nc3ccccc3)o2)cc1[N+](=O)[O-]	GRIN3A LBD mod 27
O=C(O)C=C(Br)Br	none (no result: GASC-1 inh)
COc1ccc(C(=O)O)cc1S(=O)(=O)NCc1ccccn1	none
O=C(C(=O)c1cc(Br)ccc1O)c1cc(Br)ccc1O	GRIN3A LBD mod 20 (no result: T cell HTS, GASC-1 inh)
Cc1ccc2nc(-c3ccc(SCC(=O)Nc4nnc(C)s4)nc3)[nH]c2c1	GRIN3A LBD mod 24
Oc1ccc(/C=N/Nc2nc(-c3cccnc3)nc3ccccc23)c(O)c1	GRIN3A LBD mod 16.3
CCn1c2ccccc2c2cc(NC(=O)COC(=O)c3ccc(NC(=O)CC#N)cc3)ccc21	none
O=C(/C=C/c1ccc(Cl)c([N+](=O)[O-])c1)Nc1cccc(NC(=O)c2ccco2)c1	GRIN3A LBD mod 11
COC(=O)c1nn(-c2ccccc2)c(Cl)c1/C=N/OCc1ccc(Cl)cc1Cl	GRIN3A LBD mod 12
CCC(C)c1ccccc1NC(=O)COC(=O)C1=NN(c2ccccc2)C(=O)CC1 (stereo not given)	none
COC(=O)c1ccc(COC(=O)C(CCSC)NC(=O)COc2ccccc2)cc1 (stereo not given)	GRIN3A LBD mod 22
CC1CCCC(C)N1C(=O)COC(=O)c1cc(=O)[nH]c2ccccc12 (stereo not given)	none
CCOc1ccccc1C=C1SC(=S)NC1=O	none (no result: T cell HTS, GASC-1 inh)
CCCC1=NN2C(=N)/C(=C\c3cc(C)n(-c4cc(C)cc(C)c4)c3C)C(=O)N=C2S1	GRIN3A LBD mod 11.5
NC(=O)N/N=C/c1cn(-c2ccccc2)nc1-c1ccccc1	none
CC1=C(c2ccccc2)C=NNCC1=O	none (no result: T cell HTS, GASC-1 inh)
CN1CCN(CCCN2c3ccccc3Sc3ccc(Cl)cc32)CC1	Rtt109 HAT inh 53!
CC(C(Sc1ccccc1N)c1ccccc1)[N+](=O)[O-] (stereo not given)	none (no result: Rtt109 HAT inh)
COc1cc(C2c3cc4c(cc3OC(N3CCCCC3)C2C)OCO4)cc(OC)c1O (stereo not given)	none (no result: T cell HTS, GASC-1 inh)
Cc1cc(N2C(=O)C(=O)/C(=C(/O)c3ccc(F)cc3)C2c2cccc(Br)c2)no1 (stereo not given)	GASC-1 inh 56.2
CCOC(=O)c1ccc(NC(=O)Nc2ccc3c4c(cccc24)C(=O)N3CC)cc1	GRIN3A LBD mod 17
COc1cc(Nc2ccccn2)cc(C(=O)Nc2cccc(C(F)(F)F)c2)c1	GRIN3A LBD mod 21
Cc1ccc(COn2c(-c3ccc(Cl)cc3)nc3ccc([N+](=O)[O-])cc32)cc1	none
Cc1occc1C(=O)N1CCN(c2ccccc2)CC1	GRIN3A LBD mod 12
C#CCCc1ccccc1/C=[N+](/C)[O-]	none
COC(=O)c1ccc(/C=N/Nc2nc(-c3ccc(C)cc3)cs2)cc1	none
Cc1ccc(NC(=O)Nc2ccc3c(c2)CCC3)cc1	none
CCOC(=O)c1ccc(Nc2nc(N)c3cc(OC)c(OC)cc3n2)cc1	none (no result: Rtt109 HAT inh)
O=C(Cn1c(=O)oc2ccccc21)Nc1nc(-c2ccc(Br)cc2)cs1	GRIN3A LBD mod 15
COCCN(C(=O)CCC(=O)Nc1nccs1)C(C(=O)NCCC(C)C)c1ccc(OC)cc1 (stereo not given)	none
CCCc1[nH]nc2c1C(c1ccncc1)C(C#N)=C(N)O2 (stereo not given)	GRIN3A LBD mod 14 (no result: GASC-1 inh)
CCOC(=O)C1(CC2CCCCO2)CCN(C(=O)Nc2cccc(SC)c2)CC1 (stereo not given)	GRIN3A LBD mod 11
Brc1ccc(/C=N/Nc2ccccc2)cc1	GRIN3A LBD mod 20
Cc1[nH]n(-c2c(Cl)cc(Cl)cc2Cl)c(=O)c1C=Nc1ccc(S(=O)(=O)N2CCOCC2)cc1	GRIN3A LBD mod 11
O=C(c1ccco1)N1CCN(Cc2nnnn2CCc2ccccc2)CC1	GRIN3A LBD mod 13.0
O=C(Nc1ccccc1Cc1ccccc1)c1ccccc1NS(=O)(=O)c1ccc(Cl)s1	GRIN3A LBD mod 34.2
O=C(NNC(=O)c1cnccn1)c1ccc(Cl)cc1	none
O=C(Nc1ccccc1Cl)c1cccs1	none
CN(C)c1ccc(S(=O)(=O)N2CCCCC2)cc1NC(=O)CCNC(=O)c1ccco1	none
Cc1ccc(NC(=S)N2CCOCC2)c(C)c1	GRIN3A LBD mod 16.2
CSc1nc2ccc(NC(=O)c3nn(C(C)C)c(=O)c4ccccc34)cc2s1	none
CCN(CC)c1ccc(C(=O)OCC(=O)Nc2cc(C)on2)cc1	none
